Laboratory results as given in ChEMBL document CHEMBL1149384, “Identification of a novel spiropiperidine opioid receptor-like 1 antagonist class by a focused library approach featuring 3D-pharmacophore similarity” (J Med Chem, 2006).

Tests used:
[1] = biological target: T1, Nociceptin receptor (Homo sapiens, UniProt P41146); assay: Antagonist activity on nociceptin-induced [35S]GTP-gamma-S binding to ORL1 expressed in CHO cells; type: functional, cell-based
In short: (§1)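 [35S]GTPγS binding in membrane fractions from CHO cells stably expressing human ORL1. Antagonism: IC50 against nociceptin-stimulated binding. Agonism: EC50 relative to maximal binding produced by nociceptin. Means of three independent determinations, each in duplicate.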

[2] = biological target: T1, Nociceptin receptor; assay: Agonist activity on nociceptin-induced maximal [35S]GTP-gamma-S binding to ORL1 expressed in CHO cells; type: functional, cell-based; in short: as §1
[3] = biological target: T1, Nociceptin receptor; assay: Displacement of [125I]Tyr-nociceptin from cloned human ORL1 expressed in CHO cells; type: cell-based
In short: (§2)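 Radioligand displacement using membrane fractions of CHO cells stably expressing cloned human receptors. IC50 reported as mean of three independent determinations, each in duplicate.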

[4] = biological target: Mu-type opioid receptor (Homo sapiens, UniProt P35372); assay: Displacement of [3H]diprenorphin from cloned human mu opioid receptor expressed in CHO cells; type: cell-based; in short: as §2
Chain of Mu-type opioid receptor (P35372 whole entry): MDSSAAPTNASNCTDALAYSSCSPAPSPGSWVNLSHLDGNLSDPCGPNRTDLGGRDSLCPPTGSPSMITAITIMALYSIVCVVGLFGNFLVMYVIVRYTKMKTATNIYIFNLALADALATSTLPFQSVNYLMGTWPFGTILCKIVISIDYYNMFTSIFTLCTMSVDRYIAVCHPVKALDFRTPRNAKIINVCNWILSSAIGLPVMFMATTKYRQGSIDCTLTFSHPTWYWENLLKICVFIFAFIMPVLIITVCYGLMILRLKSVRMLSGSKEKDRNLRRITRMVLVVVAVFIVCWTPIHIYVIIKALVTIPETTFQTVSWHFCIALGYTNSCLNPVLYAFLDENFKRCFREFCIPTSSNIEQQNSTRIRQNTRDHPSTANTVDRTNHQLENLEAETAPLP

[5] = biological target: Kappa-type opioid receptor (Homo sapiens, UniProt P41145); assay: Displacement of [3H]U-69593 from cloned human kappa opioid receptor expressed in CHO cells; type: cell-based; in short: as §2
Chain of Kappa-type opioid receptor (P41145 whole entry): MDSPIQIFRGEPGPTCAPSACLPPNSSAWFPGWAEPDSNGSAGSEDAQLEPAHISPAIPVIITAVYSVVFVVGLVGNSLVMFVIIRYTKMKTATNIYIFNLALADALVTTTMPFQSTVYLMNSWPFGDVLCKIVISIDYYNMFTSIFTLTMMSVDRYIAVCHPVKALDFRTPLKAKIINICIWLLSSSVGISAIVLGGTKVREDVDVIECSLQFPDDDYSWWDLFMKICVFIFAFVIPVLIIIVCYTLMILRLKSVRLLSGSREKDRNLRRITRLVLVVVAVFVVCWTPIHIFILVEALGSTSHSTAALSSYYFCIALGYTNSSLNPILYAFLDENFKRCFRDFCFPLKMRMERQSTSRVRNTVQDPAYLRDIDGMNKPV

[6] = biological target: Delta-type opioid receptor (Homo sapiens, UniProt P41143); assay: Displacement of [3H]naltrindole from cloned human delta opioid receptor expressed in CHO cells; type: cell-based; in short: as §2
Chain of Delta-type opioid receptor (P41143 whole entry): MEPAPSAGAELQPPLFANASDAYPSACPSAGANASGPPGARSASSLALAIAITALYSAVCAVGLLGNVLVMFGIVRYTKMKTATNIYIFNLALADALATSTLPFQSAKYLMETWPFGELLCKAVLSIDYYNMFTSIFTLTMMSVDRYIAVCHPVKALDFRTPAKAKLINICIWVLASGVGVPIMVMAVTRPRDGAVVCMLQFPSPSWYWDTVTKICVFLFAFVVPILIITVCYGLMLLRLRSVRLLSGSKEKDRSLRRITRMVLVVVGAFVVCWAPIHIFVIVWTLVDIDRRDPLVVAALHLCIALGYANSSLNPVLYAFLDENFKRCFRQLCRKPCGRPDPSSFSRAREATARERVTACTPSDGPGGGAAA

[7] = system: Rattus norvegicus; assay: Brain level in rat after administration of 10 mg/kg, sc; type: ADME, organism-based; set-up: dose 10 mg/kg, route subcutaneous; settings: in vivo
In short: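 Rats dosed 10 mg/kg sc. Plasma and brain collected 1 h after dosing and drug concentration measured, n = 3 per group. Plasma in nM, brain in nmol/g brain.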

[8] = system: Mus musculus; assay: Antagonist activity as % reversal against the reduction in locomotor activity produced by an ORL1 agonist in CD1 mice at 10 mg/kg, sc; type: functional; set-up: scale not given: the % may be the effect or the level left; settings: route subcutaneous
In short: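 Mice given test agent 10 mg/kg sc against an ORL1 agonist that reduces locomotor activity. Activity counted over 60 min. Value is % reversal of the agonist response, mean ± SEM, n = 7–8 per group.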

[9] = Distribution coefficient (LogD) between octanol and buffer; type: physicochemical

T1 sequence (P41146 whole entry): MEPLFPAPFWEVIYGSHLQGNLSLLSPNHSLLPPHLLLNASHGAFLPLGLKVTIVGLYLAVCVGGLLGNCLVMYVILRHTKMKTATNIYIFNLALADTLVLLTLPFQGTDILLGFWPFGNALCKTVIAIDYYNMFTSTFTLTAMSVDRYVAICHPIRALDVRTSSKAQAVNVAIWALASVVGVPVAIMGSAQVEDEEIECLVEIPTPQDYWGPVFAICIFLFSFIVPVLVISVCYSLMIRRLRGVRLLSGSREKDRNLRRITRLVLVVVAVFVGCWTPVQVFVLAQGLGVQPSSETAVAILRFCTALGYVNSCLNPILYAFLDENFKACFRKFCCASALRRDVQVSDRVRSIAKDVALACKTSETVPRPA

SMILES	IC50 [3] [nM]	also measured
O=C(NCCCN1CCC2(CCc3ccccc32)CC1)[C@@H](O)Cc1ccccc1	12	IC50 [1]: 7.5 nM; EC50 [2]: > 10000 nM; IC50 [4]: > 10000 nM; IC50 [5]: 6900 nM; IC50 [6]: > 10000 nM
O=C(NCCCN1CCC2(CCc3ccccc32)CC1)C(O)(c1ccccc1)C1CCCCC1 (configuration not stated)	> 1000	–
O=C(NCCCN1CCC2(CCc3ccccc32)CC1)[C@@H]1CCCN1C(=O)c1ccccc1	> 1000	–
CC(NC(=O)c1ccccc1)C(=O)NCCCN1CCC2(CCc3ccccc32)CC1 (configuration not stated)	> 1000	–
O=C(CCc1ccccc1)NCCCN1CCC2(CCc3ccccc32)CC1	730	–
O=C(CSc1nc2ccccc2s1)NCCCN1CCC2(CCc3ccccc32)CC1	290	–
CC1=Cc2ccccc2C1C(=O)NCCCN1CCC2(CCc3ccccc32)CC1 (configuration not stated)	> 1000	–
O=C(NCCCN1CCC2(CC1)OCc1ccccc12)[C@H]1CCCN1Cc1ccccc1	0.27	Activity [7]: 4.37 nM/g; IC50 [1]: 0.15 nM; EC50 [2]: > 1000 nM; Activity [8]: 88%; IC50 [4]: 6700 nM; IC50 [5]: 2500 nM; IC50 [6]: > 10000 nM
O=C(NCCCN1CCC2(CCc3ccccc32)CC1)C1(c2ccccc2)CCCC1	> 1000	–
O=C(CSc1ccccc1)NCCCN1CCC2(CCc3ccccc32)CC1	170	–
O=C(NCCCN1CCC2(CCc3ccccc32)CC1)C(Cc1ccccc1)c1ccccc1 (configuration not stated)	> 1000	–
O=C(CC1Cc2ccccc2C1)NCCCN1CCC2(CCc3ccccc32)CC1	> 1000	–
O=C(Cc1cccc(Oc2ccccc2)c1)NCCCN1CCC2(CCc3ccccc32)CC1	340	–
O=C(CCc1c[nH]c2ccccc12)NCCCN1CCC2(CCc3ccccc32)CC1	360	–
CC(C)(Oc1ccc(Cl)cc1)C(=O)NCCCN1CCC2(CCc3ccccc32)CC1	870	–
O=C(NCCCN1CCC2(CCc3ccccc32)CC1)[C@H]1CCC(=O)N1Cc1ccccc1	50	–
O=C(NCCCN1CCC2(CCc3ccccc32)CC1)c1ccccc1Nc1ccccc1	230	–
O=C(NCCCN1CCC2(CCc3ccccc32)CC1)[C@H]1CCCN1Cc1ccccc1	0.22	IC50 [1]: 0.12 nM; EC50 [2]: > 1000 nM; IC50 [4]: 4300 nM; IC50 [5]: 950 nM; IC50 [6]: > 10000 nM; logD [9]: 2.7
O=C(NCCCN1CCC2(CCc3ccccc32)CC1)c1ncccc1-c1ccccc1	> 1000	–
O=C(NCCCN1CCC2(CCc3ccccc32)CC1)c1ccccc1Cc1ccccc1	21	–
O=C(NCCCN1CCC2(CCc3ccccc32)CC1)c1ccc(-c2ccc(Cl)cc2)o1	> 1000	–

SMILES	IC50 [3] [nM]	also measured
O=C(NCCCN1CCC2(CCc3ccccc32)CC1)c1ccccc1Oc1ccccc1	8.2	IC50 [1]: 4 nM; EC50 [2]: > 10000 nM; IC50 [4]: > 10000 nM; IC50 [5]: 9600 nM; IC50 [6]: > 10000 nM
O=C(NCCCN1CCC2(CCc3ccccc32)CC1)[C@H]1COC(=O)N1Cc1ccccc1	24	–
O=C(NCCCN1CCC2(CCc3ccccc32)CC1)C1CCN(c2ncccn2)CC1	> 1000	–
O=C(NCCCN1CCC2(CCc3ccccc32)CC1)C1(c2ccccc2)CCCCC1	630	–
O=C(Cc1ccc2c(c1)OCO2)C(=O)NCCCN1CCC2(CCc3ccccc32)CC1	> 1000	–
O=C(NCCCN1CCC2(CCc3ccccc32)CC1)C(=O)c1c[nH]c2ccccc12	330	–
O=C(Cc1ccccc1)NCCCN1CCC2(CCc3ccccc32)CC1	> 1000	–
O=C(NCCCN1CCC2(CCc3ccccc32)CC1)C1Cc2ccccc21 (configuration not stated)	> 1000	–
COC(C(=O)NCCCN1CCC2(CCc3ccccc32)CC1)c1ccccc1 (configuration not stated)	> 1000	–
O=C(NCCCN1CCC2(CCc3ccccc32)CC1)c1cccc2c1Cc1ccccc1-2	> 1000	–
O=C(NCCCN1CCC2(CCc3ccccc32)CC1)c1cc(=O)c2ccccc2o1	> 1000	–
O=C(Cc1ccc2ccccc2c1)NCCCN1CCC2(CCc3ccccc32)CC1	> 1000	–
O=C(Cc1cccc2ccccc12)NCCCN1CCC2(CCc3ccccc32)CC1	> 1000	–
O=C(NCCCN1CCC2(CCc3ccccc32)CC1)[C@H]1COCN1C(=O)OCc1ccccc1	131	–
COc1ccc2c(c1)CC(CC(=O)NCCCN1CCC3(CCc4ccccc43)CC1)C2=O (configuration not stated)	> 1000	–
O=C1N[C@@H](Cc2ccccc2)[C@@H](C(=O)NCCCN2CCC3(CCc4ccccc43)CC2)O1	30	–
CC(C)(C)OC(=O)NC1(C(=O)NCCCN2CCC3(CCc4ccccc43)CC2)CCCCC1	> 1000	–
CC(C)(C)C(Cc1ccccc1)C(=O)NCCCN1CCC2(CCc3ccccc32)CC1 (configuration not stated)	> 1000	–
CC(Oc1ccccc1)C(=O)NCCCN1CCC2(CCc3ccccc32)CC1 (configuration not stated)	900	–
O=C(/C=C/c1ccccc1)NCCCN1CCC2(CCc3ccccc32)CC1	540	–
O=C(NCCCN1CCC2(CCc3ccccc32)CC1)C1Cc2ccccc2N1c1ccccc1 (configuration not stated)	> 1000	–

Further lines, with some results ahead:

IC50 [3] [nM]	SMILES	also measured
> 1000	O=C(Cc1ccccc1)C(=O)NCCCN1CCC2(CCc3ccccc32)CC1	–
> 1000	O=C(NCCCN1CCC2(CCc3ccccc32)CC1)c1ncccc1C(O)c1ccccc1 (configuration not stated)	–
> 1000	O=C(NCCCN1CCC2(CCc3ccccc32)CC1)C1CC1c1ccccc1 (configuration not stated)	–
580	O=C(NCCCN1CCC2(CCc3ccccc32)CC1)c1ccccc1C(O)c1ccccc1 (configuration not stated)	–
83	O=C(NCCCN1CCC2(CCc3ccccc32)CC1)c1ccccc1OCc1ccccc1	IC50 [1]: 110 nM; EC50 [2]: > 10000 nM; IC50 [4]: > 10000 nM; IC50 [5]: 2300 nM; IC50 [6]: > 10000 nM
> 1000	O=C(NCCCN1CCC2(CCc3ccccc32)CC1)C1CCCCC1C(=O)Nc1ccccc1 (configuration not stated)	–
> 1000	O=C(NCCCN1CCC2(CCc3ccccc32)CC1)C(=O)c1cnn(-c2ccccc2)c1C(F)(F)F	–
> 1000	O=C(/C=C/c1c[nH]c2ccccc12)NCCCN1CCC2(CCc3ccccc32)CC1	–
> 1000	C[C@@H](O)[C@H](NC(=O)c1ccccc1)C(=O)NCCCN1CCC2(CCc3ccccc32)CC1	–
> 1000	Cc1ccc(C(=O)/C=C/C(=O)NCCCN2CCC3(CCc4ccccc43)CC2)cc1	–
> 1000	O=C(NCCCN1CCC2(CCc3ccccc32)CC1)c1ncccc1Oc1ccccc1	–
> 1000	O=C(NCCCN1CCC2(CCc3ccccc32)CC1)C1Cc2ccccc2C1	–
> 1000	CC(Oc1ccc(Cl)cc1Cl)C(=O)NCCCN1CCC2(CCc3ccccc32)CC1 (configuration not stated)	–
> 1000	O=C(N[C@H]1CCCC[C@H]1C(=O)NCCCN1CCC2(CCc3ccccc32)CC1)c1ccccc1	–
> 1000	O=C(NCCCN1CCC2(CCc3ccccc32)CC1)C1CCc2ccccc2C1 (configuration not stated)	–
> 1000	O=C(NCCCN1CCC2(CCc3ccccc32)CC1)c1cccc(Oc2ccccc2)c1	–
> 1000	CC(=O)N/C(=C\c1ccccc1)C(=O)NCCCN1CCC2(CCc3ccccc32)CC1	–
47	O=C(NCCCN1CCC2(CCc3ccccc32)CC1)[C@@H]1CCCN1Cc1ccccc1	IC50 [1]: 42 nM; EC50 [2]: > 10000 nM; IC50 [4]: > 10000 nM; IC50 [5]: 7900 nM; IC50 [6]: > 10000 nM
> 1000	O=C1CC(C(=O)NCCCN2CCC3(CCc4ccccc43)CC2)c2ccccc21 (configuration not stated)	–
> 1000	O=C(NCCCN1CCC2(CCc3ccccc32)CC1)[C@H](O)Cc1ccccc1	–
> 1000	CN(CC(=O)NCCCN1CCC2(CCc3ccccc32)CC1)C(=O)c1ccccc1	–
> 1000	Cc1onc(-c2ccccc2)c1C(=O)NCCCN1CCC2(CCc3ccccc32)CC1	–
> 1000	O=C(N[C@H]1CCCC[C@@H]1C(=O)NCCCN1CCC2(CCc3ccccc32)CC1)c1ccccc1	–
10	O=C(NCCCN1CCC2(CCc3ccccc32)CC1)c1ccccc1-c1ccccc1	IC50 [1]: 8.3 nM; EC50 [2]: > 10000 nM; IC50 [4]: > 10000 nM; IC50 [5]: 3700 nM; IC50 [6]: > 10000 nM; logD [9]: 3.1
350	O=C(CCCc1ccccc1)NCCCN1CCC2(CCc3ccccc32)CC1	–
> 1000	COc1ccccc1/C=C\C(=O)NCCCN1CCC2(CCc3ccccc32)CC1	–
